# Screens from PubChem.
# hK5 inh – kallikrein 5 (human) inhibition; Q9Y337; recombinant hK5, fluorogenic AMC substrate cleavage; 210,000 compounds, 0.59% hits; inhibition, % at 5 µM;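 active = inhibition of 40% or more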;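 note: 0% = enzyme controls without compound and 100% = no-enzyme blanks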
# FXIIa inh 1536 – factor XIIa (human) inhibition. purified FXIIa, Boc-QGR-AMC fluorogenic substrate, 2 h. 220,000 compounds, 0.3% hits. inhibition, % at 5 µM. AID 800. P00748; in the data active = inhibition above about 40%;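 note: 0% = enzyme with no compound and 100% = blank without enzyme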
# Thrombin inh – blocks human thrombin protease activity; alpha-thrombin, Boc-VPR-AMC fluorogenic substrate cleavage; AID 1046; 220,000 compounds, 0.26% hits; inhibition, % at 5 µM;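 active = inhibition at or above 40%; inactive = inhibition below 40%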;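 note: 0% = enzyme with no compound and 100% = wells without enzyme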
#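 signal = AMC fluorescence, 355/460 nm | material = human alpha-thrombin enzyme | control set = enzyme without compound as high, wells lacking enzyme as low | times = reaction at room temperature | read-out basis = percent inhibition scaled between no-compound controls and no-enzyme blanks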
# FXIa inh – factor XIa (human) inhibition; purified FXIa, Boc-Glu-Ala-Arg-AMC fluorogenic substrate; inhibition, % at 5 µM; P03951; AID 798; 220,000 compounds, 0.14% hits;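 active = inhibition of at least 40%; inactive = inhibition below 40%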;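 note: fluorescence of freed AMC excited at 355 nm; 0% = enzyme without compound and 100% = no enzyme blank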
# Wee1 stabilizer – inhibitors of human Wee1 degradation | AID 1321 | reporter increase, % at 5 µM | 220,000 compounds, 1.2% hits | HeLa Luc-Wee1K328M stability, luciferase luminescence; 100% = proteasome inhibitor MG132 effect | P30291;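 active = activation above the mean of all tested compounds plus 3 SD, set per screening run, cut at about 8.8% in these data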;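 note: cells exposed to compound for 20 h before luminescence read; 0% = DMSO alone and 100% = MG132 at 30 µM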
# Target sequence (P30291 whole entry K328M): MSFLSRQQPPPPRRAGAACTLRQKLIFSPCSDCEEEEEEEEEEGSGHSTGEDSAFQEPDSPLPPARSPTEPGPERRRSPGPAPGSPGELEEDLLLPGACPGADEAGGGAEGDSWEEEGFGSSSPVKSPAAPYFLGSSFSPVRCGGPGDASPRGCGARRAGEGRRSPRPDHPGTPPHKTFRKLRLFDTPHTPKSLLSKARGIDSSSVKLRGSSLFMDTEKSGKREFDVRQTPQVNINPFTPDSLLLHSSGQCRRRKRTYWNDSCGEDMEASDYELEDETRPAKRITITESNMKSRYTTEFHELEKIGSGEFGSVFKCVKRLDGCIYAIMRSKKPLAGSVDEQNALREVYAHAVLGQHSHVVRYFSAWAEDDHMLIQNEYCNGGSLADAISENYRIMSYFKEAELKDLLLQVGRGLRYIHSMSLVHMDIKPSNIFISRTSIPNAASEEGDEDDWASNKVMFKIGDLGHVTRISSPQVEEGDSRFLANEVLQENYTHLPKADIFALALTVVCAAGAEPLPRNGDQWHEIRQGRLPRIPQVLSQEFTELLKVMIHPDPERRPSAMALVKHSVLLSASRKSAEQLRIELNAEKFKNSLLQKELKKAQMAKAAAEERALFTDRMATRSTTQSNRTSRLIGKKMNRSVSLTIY
# Platelet DG rel – platelet dense granule release activity; human platelet-rich plasma, SFLLRN dense granule ATP release, luminescence; inhibition, %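 (compounds screened at 7.5 µM in platelet-rich plasma)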; 300,000 compounds, 0.22% hits;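 active = mean replicate score, as percent of positive control, at or above 50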
# * = called active by the depositor; / = no result shown; ! = a repeat was not active. An excerpt weighted towards active compounds, which were near 1.8% of everything screened.
SMILES,hK5 inh,FXIIa inh 1536,Thrombin inh,FXIa inh,Wee1 stabilizer,Platelet DG rel
COc1ccccc1N1CCN(C(=O)/C=C/c2ccco2)CC1,-11,2,-4,1,-2,11
CCN(CC)CCCNC(=O)CSc1nc(-c2ccc(F)cc2)cc(C(F)(F)F)n1,-2,2,9,-4,-1,2
CCSc1nc2cc(OC)c(OC)cc2c(=O)n1CC,66*,22,24,17,-1,-4
Cc1ccc(/C=c2\sc3nc(-c4ccccc4Br)nn3c2=O)o1,12,6,104*,8,-2,1
Cc1nc(C(N)=O)nc2ccccc12,6,3,-4,3,0,-2
O=C(Nc1ccc(N2CCN(C(=O)c3ccco3)CC2)c(Cl)c1)c1cc2ccccc2o1,40*,8,2,-4,2,-13
Cc1ccc(N2CC(C)Cn3c2nc2c3c(=O)n(CC(=O)OCc3ccccc3)c(=O)n2C)cc1C (stereo not drawn),44*,25,15,6,-2,2
N#Cc1cnn(Cc2ccccc2)c1N,-23,0,9,-17,0,-6
CC1(C)CC(=O)C2=C(C1)N(Cc1ccccc1)C(=O)C2(NC(=O)C(C)(C)C)C(F)(F)F (stereo not drawn),53*,14,19,15,-3,0
COc1ccccc1NS(=O)(=O)c1cc(NC(=O)Nc2ccccc2)ccc1N1CCCCC1,53*,22,19,12,4,/
CCOC(=O)c1c(NC(=O)CSc2nc3cc(Cl)ccc3s2)sc(C(C)=O)c1C,-23,12,-1,7,2,-4
O=C(NNC(=O)c1ccc(Cl)cc1Cl)Nc1ccccc1,2,10,-1,3,3,-1
O=C(N/N=C/C(Br)=C\c1ccccc1)c1n[nH]c2c1CCC2,-22,13,2,5,0,2
CCC(CO)NCC(O)COCc1ccc2c(c1)OCO2 (stereo not drawn),-4,6,-4,-2,4,8
C=CCNC(=S)N/N=C/c1ccc(C)c([N+](=O)[O-])c1,62*,106*,24,41*,-1,/
Cc1ccsc1C(=O)Nc1nc2ccccc2[nH]1,-8,9,-7,1,3,100*
O=C(Nc1ccc(S(=O)(=O)NCc2cccnc2)cc1)c1ccco1,-5,1,-2,-8,0,-2
CN(C)c1ccc(-c2nnn(CC(=O)Nc3ccccc3N3CCOCC3)n2)cc1,66*,8,8,5,4,5
O=c1oc(-c2ccco2)nc2c1cnn2-c1ccccc1,21,48*,17,14,1,-1
CCN1C(=O)C(=Cc2cccc(OC)c2Oc2ccc([N+](=O)[O-])cc2[N+](=O)[O-])SC1=S,/,/,/,/,/,3
O=C(O)C1CC(=O)N(CCc2ccccc2)C1 (stereo not drawn),-4,12,2,3,0,-1
COc1cc2nc(/C=C/c3cc(OC)c(OC)c(OC)c3)sc2cc1SC,-26,-10,-15,-9,9.7*,/
COc1ccc(CCc2nc(C)ccc2O)cc1,44*!,10,24,4,-1,-7
COc1ccc(Cl)cc1N1C(=O)CC(Sc2ccccc2N)C1=O (stereo not drawn),1,4,-7,-2,-3,25
Cc1ccnc(NC(=O)Nc2ccc(Br)cc2Cl)c1,-16,-1,-1,-7,9.5*,1
SMILES,hK5 inh,FXIIa inh 1536,Thrombin inh,FXIa inh,Wee1 stabilizer,Platelet DG rel
CCOC(=O)N1CCN(c2ccccc2OC)CC1,-4,8,2,-1,9.6*,3
COc1cc(S(=O)(=O)NCc2ccncc2)ccc1Br,/,/,/,/,/,4
CCCc1nc2ccccc2c(C(=O)OCC(=O)N2CCc3ccccc32)c1CC,58*,37,12,20,-1,-3
Cc1cc(C)c(S(=O)(=O)ON2C(=O)c3ccccc3C2=O)cc1C,29,38,56*,72*,-4,11
Cc1ccc(C)c(NC2=NCC(=O)N2C2CCCCC2)c1,0,3,-12,3,1,2
COC(=O)c1c(C)cc(C)n2c1nc1ccccc12,-9,10,-4,-3,9.8*,5
Cc1ccsc1C(=O)Nc1ccc(OCc2ccccc2)cc1,/,/,/,/,/,79*
CCOC(=O)N1CCN(C(=O)Cn2cc3c(n2)CCCC3)CC1,5,-2,-1,-11,11*,1
CC1CCC(NC(=O)CC(NC(N)=O)c2ccccc2Cl)CC1 (stereo not drawn),/,/,/,/,/,-1
COc1cc(/C=C2\SC(N)=NC2=O)ccc1OCC(=O)Nc1ccc(C)cc1,-5,5,-4,3,8.9*,16
CCCCn1c(SCC(=O)Nc2cccc(C)n2)nnc1-c1ccco1,-8,14,0,3,9.1*,6
Cc1ccc2nc(CSc3nnc(-c4ccncc4)n3C)cc(=O)n2c1,-4,5,-4,0,0,8
COc1ccc(C(=O)O/N=C(\C)c2nccs2)cc1,/,2,-10,15,5,-3
Cc1ccc(C)c(C(=O)c2c(C)nc3sccn23)c1,44*,26,22,4,-3,/
O=C(O)c1ccc(F)c(S(=O)(=O)Nc2ccccc2Cl)c1,86*,0,18,2,-1,0
CCCN1CCC(N2CCCC(C(=O)O)C2)CC1 (stereo not drawn),27,27,45*,33,5,-2
Cc1ccc(N=CC=C2OC(C)(C)C(C)(C)O2)c(C)c1,-4,8,2,7,6,20
CCOc1cc(NC(=O)c2cccs2)c(OCC)cc1NC(=O)CCC(=O)NCCN1CCOCC1,5,6,0,-1,-2,-6
Cc1c(NC(=O)CN2CCCc3ccccc32)c(=O)n(-c2ccccc2)n1C,144*,15,17,0,0,2
COc1cc(/C=C(/NC(=O)c2ccccc2)C(=O)N2CCOCC2)c([N+](=O)[O-])cc1OC,/,/,/,/,/,-20
[O-]/[N+](=C/c1ccc(F)cc1)c1ccc(Cl)cc1,-21,6,-2,6,0,57*
CC(C)CNC(=O)CN(C1CCCCC1)S(C)(=O)=O,52*,10,24,3,0,25
CCn1ncc([N+](=O)[O-])c1C(=O)N1CCc2ccccc2C1,/,/,/,/,/,-2
O=S(=O)(c1ccccc1)N1CCN(S(=O)(=O)c2ccc(F)cc2)CC1,/,/,/,/,/,-6
